The subject of data set [1] is Trypanosoma brucei rhodesiense. The data set can be described thus: Antitrypanosomal activity against Trypanosoma brucei rhodesiense STIB 900 trypomastigotes. It counts as functional, organism-based. An outline of the steps:
(§1)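 96-well format screens: bloodstream-form T. b. rhodesiense trypomastigotes, T. cruzi amastigotes within infected L6 rat skeletal myoblasts, axenically grown L. donovani amastigotes, and uninfected L6 cells for cytotoxicity. IC50 (μM) obtained by linear regression from sigmoidal dose–inhibition curves.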

Data set [2] has as its system Trypanosoma cruzi. The data set can be described thus: Antitrypanosomal activity against Trypanosoma cruzi Tulahuen C4 amastigotes. It counts as functional, organism-based. The method in brief: as §1
Another data set concerns Leishmania donovani. The data set can be described thus: Antileishmanial activity against Leishmania donovani MHOM-ET67/L82 amastigotes. It counts as functional, organism-based. The method in brief:
as §1

Another data set concerns L6. The data set can be described thus: Cytotoxicity against rat L6 cells. It counts as cell-based. The method in brief: as §1
In data set [3] the test system is Trypanosoma brucei brucei. As to the kind of experiment: Antitrypanosomal activity against bloodstream form of Trypanosoma brucei brucei Lister 427 clone 221a. It counts as functional, organism-based. The method in brief:
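Bloodstream-form parasites seeded at 1 × 10^3 per ml in growth medium with a range of compound concentrations; where required, TbNTR expression induced with tetracycline (1 μg/mL). Incubation 3 days at 37 °C, then Alamar blue added for a further 16 h. Cell density read and IC50 determined.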

Data set [4] has as its system Trypanosoma cruzi. As to the kind of experiment: Ratio of benznidazole IC50 to compound IC50 for Trypanosoma cruzi Tulahuen C4 amastigotes. It counts as functional.
A short description of data set [5]: Selectivity index, ratio of IC50 for rat L6 cells to IC50 for Trypanosoma cruzi Tulahuen C4 amastigotes.
The nature of data set [6]: Selectivity index, ratio of IC50 for rat L6 cells to IC50 for Trypanosoma brucei rhodesiense STIB900 trypomastigotes.
In data set [7] the test system is Trypanosoma brucei brucei. As to the kind of experiment: Antitrypanosomal activity against bloodstream form of Trypanosoma brucei brucei Lister 427 clone 221a overexpressing tet-inducible NTR in absence of tetracycline after 3 days. The note with it: 72 h.
Data set [8] has as its system Trypanosoma brucei brucei. The data set can be described thus: Antitrypanosomal activity against bloodstream form of Trypanosoma brucei brucei Lister 427 clone 221a overexpressing tet-inducible NTR in presence of tetracycline after 3 days. The following applies: 72 h.
The test system of data set [9] is Trypanosoma brucei brucei. As to the kind of experiment: Selectivity ratio of IC50 for Trypanosoma brucei brucei Lister 427 clone 221a overexpressing tet-inducible NTR in absence of tetracycline to IC50 for Trypanosoma brucei brucei overexpressing tet-inducible NTR in presence of tetracyclin.

With `Cc1ccc(S(=O)(=O)NCCCn2cnc([N+](=O)[O-])n2)cc1`, the IC50 in data set [1] was 2.54 µM; in the data set with Trypanosoma cruzi [2] it was 0.412 µM; with Leishmania donovani, 38.1 µM; in the data set on L6, over 308 µM; in data set [3] it was 4 µM; in [7], 5.63 µM. For the same compound, the IC50 in data set [8] turned out to be 0.24 µM. For the same compound, the “Ratio IC50” value with Trypanosoma cruzi [4] amounted to 3.8; in [9] it was 23. In addition, the selectivity ratio in data set [5] was over 747; in data set [6], over 121.
Turning to `O=[N+]([O-])c1ncn(CCCCNS(=O)(=O)c2ccc(C(F)(F)F)cc2)n1`, the IC50 in data set [1] is 0.354 µM; in the data set with Trypanosoma cruzi [2] it was 0.71 µM; with Leishmania donovani, 7.79 µM; with L6, 84.9 µM. Further, the “Ratio IC50” value with Trypanosoma cruzi [4] came to 2.2. The selectivity ratio in [5] was 120; in data set [6], 240.
The compound `COc1cc([C@@H]2c3cc4c(cc3[C@H](O)[C@H]3COC(=O)[C@H]23)OCO4)cc(OC)c1OC` [PODOFILOX] showed an IC50 in the data set with L6 of 0.022 µM.
`Cn1ccnc1S(=O)(=O)NCCn1cnc([N+](=O)[O-])n1`: the concentration for half-maximal inhibition (IC50) in data set [1] is 35.9 µM; in the data set with Trypanosoma cruzi [2], 83.4 µM; in the data set with Leishmania donovani it was over 332 µM; in the data set with L6, over 332 µM. Further, the “Ratio IC50” value with Trypanosoma cruzi [4] came to 0. In addition, the selectivity ratio was over 4 in data set [5] and over 9.3 in data set [6].
As for `O=C(NCCCn1cnc([N+](=O)[O-])n1)c1ccc(C(F)(F)F)nc1`, the IC50 in data set [1] is 3.55 µM; in the data set on Trypanosoma cruzi [2] it was 3.46 µM; in the data set on Leishmania donovani, 96.5 µM; with L6 it was over 291 µM; in data set [3], 7.9 µM. In the data set with Trypanosoma cruzi [4], the “Ratio IC50” value came out at 0.5. The selectivity ratio in data set [5] was over 84.
With `O=C(NCCCn1ccnc1[N+](=O)[O-])c1ccc(C(F)(F)F)cc1`, the IC50 in data set [1] is 21.4 µM; in the data set on Trypanosoma cruzi [2], 6.05 µM; in the data set with Leishmania donovani it was 13.8 µM; with L6, 177 µM. Besides, the “Ratio IC50” value with Trypanosoma cruzi [4] was found to be 0.3. For the same compound, the selectivity ratio in data set [5] came to 29.
With `O=C(NCCCn1cnc([N+](=O)[O-])n1)c1cnc2ccccc2n1`, the IC50 in data set [1] is 34.9 µM; with Trypanosoma cruzi [2] it was 0.807 µM; in the data set with Leishmania donovani, 62.7 µM; in the data set with L6 it was over 306 µM; in data set [3], over 10 µM. Also, the “Ratio IC50” value in the data set with Trypanosoma cruzi [4] is given as 1.9. In data set [5], the selectivity ratio is over 379.
Take `O=C(Cn1ccnc1[N+](=O)[O-])NCc1ccccc1` [BENZNIDAZOLE]: the values for the IC50 (in the data set on Trypanosoma cruzi [2]; in data set [7]; in data set [8]) were 1.56 µM, 21.8 µM and 2.2 µM, respectively. For the same compound, the “Ratio IC50” value in [9] is 10.
On to `O=[N+]([O-])c1ncn(CCCNS(=O)(=O)c2cc(C(F)(F)F)ccc2C(F)(F)F)n1`, for which the IC50 in data set [1] was 10.3 µM; with Trypanosoma cruzi [2] it was 0.644 µM; in the data set with Leishmania donovani, 46.1 µM; in the data set with L6, 115 µM; in data set [3], over 10 µM. Besides, the “Ratio IC50” value with Trypanosoma cruzi [4] came out at 2.4. In addition, the selectivity ratio in [5] amounted to 178.
On to `O=[N+]([O-])c1ncn(CCNS(=O)(=O)c2cc(C(F)(F)F)cc(C(F)(F)F)c2)n1`, for which the 50% inhibitory concentration (IC50) is 36.7 µM in [1]; 1.68 µM in the data set on Trypanosoma cruzi [2]; 33.3 µM in the data set with Leishmania donovani; 111 µM in the data set with L6; 7.9 µM in data set [3]. The “Ratio IC50” value in the data set on Trypanosoma cruzi [4] was 0.9. Further, the selectivity ratio in data set [5] was 66.2; in data set [6] it was 3.
Regarding `O=C(NCCn1cnc([N+](=O)[O-])n1)c1ccc(OC(F)(F)F)cc1`, the IC50 was 1.99 µM in data set [1], 0.73 µM with Trypanosoma cruzi [2], 29.2 µM with Leishmania donovani and over 261 µM in the data set on L6. Besides, the “Ratio IC50” value in the data set with Trypanosoma cruzi [4] is listed as 2.1. Also, the selectivity ratio in data set [5] is over 357; in data set [6], over 131.
Regarding `O=[N+]([O-])c1ncn(CCCNS(=O)(=O)c2ccc(-c3ccccc3)cc2)n1`, the IC50 was 1.05 µM in data set [1]; 0.028 µM in the data set with Trypanosoma cruzi [2]; 7.54 µM with Leishmania donovani; 50 µM in the data set with L6; 0.5 µM in [3]; 0.44 µM in data set [7]. The IC50 in data set [8] was found to be 0.07 µM. Moreover, the “Ratio IC50” value in the data set with Trypanosoma cruzi [4] came out at 55.8; in data set [9], 6. The selectivity ratio in [5] stood at 1760.
For `Cn1ccnc1S(=O)(=O)NCCCn1cnc([N+](=O)[O-])n1`, the half-maximal inhibitory concentration (IC50) in data set [1] was 21.9 µM; with Trypanosoma cruzi [2], 20.6 µM; in the data set with Leishmania donovani, 223 µM; in the data set on L6 it was over 318 µM. Further, in the data set on Trypanosoma cruzi [4], the “Ratio IC50” value worked out at 0.1. Further, the selectivity ratio in data set [5] was over 15; in [6], over 14.5.
For `O=[N+]([O-])c1ncn(CCCNS(=O)(=O)c2cccc3cccnc23)n1`, the IC50 in data set [1] was 6.52 µM; in the data set with Trypanosoma cruzi [2] it was 0.4 µM; in the data set with Leishmania donovani it was 32.9 µM; in the data set on L6, 208 µM; in [3], over 10 µM. The “Ratio IC50” value in the data set on Trypanosoma cruzi [4] came out at 3.9. Also, the selectivity ratio in data set [5] amounted to 519.
In the case of `Nc1nc(N)nc(Nc2ccc([As]3SCC(CO)S3)cc2)n1` (configuration not stated) [MELARSOPROL], the IC50 in [7] and in [8] was 0.0034 µM throughout. Moreover, in data set [9], the “Ratio IC50” value is listed as 1.
As for `O=[N+]([O-])c1ncn(CCNS(=O)(=O)Cc2ccccc2)n1`, the IC50 in [1] was 8.39 µM; in the data set on Trypanosoma cruzi [2], 6.46 µM; in the data set with Leishmania donovani, 113 µM; in the data set with L6, over 322 µM. Besides, the “Ratio IC50” value with Trypanosoma cruzi [4] was 0.2. The results for the selectivity ratio in [5] and in [6] were over 48 and over 38.3, respectively.
Consider `O=[N+]([O-])c1ncn(CCCNS(=O)(=O)c2cc(C(F)(F)F)cc(C(F)(F)F)c2)n1`, for which the IC50 in data set [1] was 11.3 µM; in the data set on Trypanosoma cruzi [2], 0.322 µM; in the data set on Leishmania donovani, 20.7 µM; in the data set with L6, 109 µM; in data set [3], 6.6 µM. Further, the “Ratio IC50” value in the data set on Trypanosoma cruzi [4] worked out at 4.9. The selectivity ratio came out at 338 in data set [5] and 9.6 in [6].
As to `O=[N+]([O-])c1ncn(CCCNS(=O)(=O)Cc2ccccc2)n1`, the IC50 was 6.49 µM in data set [1], 2.24 µM in the data set on Trypanosoma cruzi [2], 79.4 µM with Leishmania donovani and over 308 µM in the data set on L6. Besides, the “Ratio IC50” value in the data set with Trypanosoma cruzi [4] was 0.7. Further, the results for the selectivity ratio in data set [5] and in data set [6] were over 138 and over 47.4, respectively.
With `O=C(NCCCn1cnc([N+](=O)[O-])n1)c1cccc(C(F)(F)F)c1`, the IC50 in data set [1] was 3.76 µM; in the data set on Trypanosoma cruzi [2], 0.353 µM; with Leishmania donovani, 37.3 µM; in the data set on L6, over 292 µM; in data set [3], over 10 µM. Besides, the “Ratio IC50” value in the data set on Trypanosoma cruzi [4] turned out to be 4.4. In data set [5], the selectivity ratio is over 826.
In the case of `O=C(NCCCn1cnc([N+](=O)[O-])n1)c1cc(C(F)(F)F)cc(C(F)(F)F)c1`, the concentration for half-maximal inhibition (IC50) was 16.4 µM in data set [1]; 0.642 µM in the data set on Trypanosoma cruzi [2]; 12.3 µM with Leishmania donovani; 187 µM with L6; over 10 µM in [3]. In the data set with Trypanosoma cruzi [4], the “Ratio IC50” value was 2.4. Besides, the results for the selectivity ratio in [5] and in [6] were 291 and 11.4, respectively.
With `O=C(NCCCn1ccnc1[N+](=O)[O-])c1ccc(OC(F)(F)F)cc1`, the IC50 in data set [1] was found to be 46.6 µM; with Trypanosoma cruzi [2], 3.71 µM; in the data set on Leishmania donovani, 36 µM; in the data set on L6, 274 µM. In addition, in the data set with Trypanosoma cruzi [4], the “Ratio IC50” value is on record as 0.4. Besides, the selectivity ratio in [5] worked out at 74.

In general, IC50 refers to the point on the concentration scale where inhibition reaches its midpoint.
